# Hits are enriched below; roughly 2.3% of the tested compounds scored in any of these assays.
# TRPC4 inh = blocks the mouse TRPC4 cation channel; HEK293 TRPC4beta/mu-opioid, DAMGO-evoked Fluo4 calcium flux; active compounds read low; B-score at 10 µM; 300,000 tested, 0.39% active; AID 2247;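 active means B-score over 3 SD under the library average, no early fluorescence shift, positive overall ratio signal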
# Target sequence (Q9QUQ5 whole entry, looked up): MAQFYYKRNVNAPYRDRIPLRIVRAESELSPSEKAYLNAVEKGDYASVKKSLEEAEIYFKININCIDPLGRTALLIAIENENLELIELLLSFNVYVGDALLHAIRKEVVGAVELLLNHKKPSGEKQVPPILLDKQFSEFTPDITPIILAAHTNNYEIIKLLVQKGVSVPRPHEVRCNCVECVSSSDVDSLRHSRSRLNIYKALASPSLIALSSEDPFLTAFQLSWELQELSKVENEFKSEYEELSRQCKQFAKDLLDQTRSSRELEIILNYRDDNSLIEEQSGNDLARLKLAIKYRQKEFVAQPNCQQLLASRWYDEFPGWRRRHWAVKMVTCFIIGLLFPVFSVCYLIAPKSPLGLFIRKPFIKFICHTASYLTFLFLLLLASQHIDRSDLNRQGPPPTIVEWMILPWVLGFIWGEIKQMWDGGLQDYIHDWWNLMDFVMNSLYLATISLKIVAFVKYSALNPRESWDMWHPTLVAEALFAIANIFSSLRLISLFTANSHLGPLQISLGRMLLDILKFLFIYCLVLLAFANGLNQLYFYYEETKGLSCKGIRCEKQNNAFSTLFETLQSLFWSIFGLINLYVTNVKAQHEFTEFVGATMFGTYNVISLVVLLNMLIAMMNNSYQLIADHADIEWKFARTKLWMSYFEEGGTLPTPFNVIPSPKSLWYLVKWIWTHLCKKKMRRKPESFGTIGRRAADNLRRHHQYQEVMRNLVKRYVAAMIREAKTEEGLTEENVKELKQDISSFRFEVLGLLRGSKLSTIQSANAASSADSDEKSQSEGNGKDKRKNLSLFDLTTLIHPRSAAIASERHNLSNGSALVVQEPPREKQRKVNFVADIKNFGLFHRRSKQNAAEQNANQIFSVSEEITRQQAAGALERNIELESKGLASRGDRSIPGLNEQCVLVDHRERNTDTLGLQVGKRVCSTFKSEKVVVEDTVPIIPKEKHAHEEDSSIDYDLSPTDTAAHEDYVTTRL
#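 material = TRPC4beta/mu-opioid receptor HEK293 cell line | probe or stimulus = sequential submaximal and maximal DAMGO stimulation | compound dosing = one concentration per compound | measured by = Fluo4 Ca2+ flux fluorescence | evaluation = integrated fluorescence ratio relative to baseline, converted to per-well B score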
# TRPC6 inh = blocks the mouse TRPC6 cation channel. Q61143. HEK293-TRPC6, membrane potential dye, ACh-evoked depolarization; active compounds read low. B-score at 10 µM. 310,000 tested, 1.1% active. AID 2553;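 active means B-score under library mean minus 3 SD, initial fluorescence not abnormally high, positive integrated signal ratio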;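 further: B-score derived from integrated fluorescence ratio over the kinetic read; more negative B-score means stronger inhibition of depolarization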
# TRPC4 agonist = activators of mouse TRPC4 channel | Q9QUQ5 | HEK293 TRPC4beta/mu-opioid, Fluo4 calcium fluorescence; active compounds read high | B-score at 10 µM | 310,000 tested, 0.49% active | AID 2237;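 active means B-score above 5 SD of library B-scores, and initial fluorescence ratio not above library mean plus 5 SD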;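 further: positive B-score marks a calcium rise read as TRPC4 activation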
#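 System: HEK293 cells stably co-expressing mouse TRPC4beta and mu-opioid receptor; Schedule: Fluo4 dye loading 45 min at room temperature, 110 s recording; Detection: Fluo4 fluorescence, kinetic; Evaluation: B-scored integrated calcium fluorescence ratio; Controls: buffer (low) and maximal DAMGO (high).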
# TRPC4 PAM = allosterically enhances the mouse TRPC4 cation channel; Q9QUQ5; B-score at 10 µM; HEK293 TRPC4beta/mu-opioid, DAMGO EC20, Fluo-4 Ca2+ flux; active compounds read high; 310,000 tested, 0.42% active;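 active means B-score of calcium response area above 5 SD of library B-scores, with initial fluorescence ratio within 5 SD of library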
# TRPC6 activator = activators of mouse TRPC6 channel; Q61143; HEK293-TRPC6 membrane potential dye fluorescence; active compounds read high; B-score at 10 µM; 310,000 tested, 0.13% active; AID 2550;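 active means B-score of the integrated fluorescence ratio above library mean plus 3 SD, and starting fluorescence ratio within library mean plus 5 SD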;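 further: higher score means more depolarization so channel activation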
# TRPC4 sel inh 2 = second check of whether TRPC6 inhibitors also affect mouse TRPC4; shares compounds with TRPC6 inh; HEK293 TRPC4/MOR, membrane potential dye fluorescence; channel activated by saturating DAMGO dose; inhibition, % at 10 µM; 920 tested, 42% active; AID 2776;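 active means compounds whose fluorescence signal differed from control wells by over 3 SD, either direction, in both duplicate plates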
# TRPC4 spec = selectivity of TRPC6 inhibitors: effect on mouse TRPC4. AID 2777. HEK293 TRPC4/mu-opioid, membrane potential fluorescence. activity change, negative = inhibition, % at 10 µM. 920 tested, 61% active. shares compounds with TRPC6 inh;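 active means rise or fall in signal beyond 3 SD of buffer-only wells in both replicate plates, either sign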;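 further: integrated kinetic ratio of fluorescence range over baseline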
# HEK293 MPD ctr 2-1 = second check of TRPC6 inhibitor effects in parental HEK293 cells; parental HEK293 membrane potential dye fluorescence; maximal acetylcholine challenge after compound addition; shares compounds with TRPC6 inh; AID 2779; 920 tested, 31% active; signal change vs control, % at 10 µM;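 active means membrane potential signal moving either way by over 3 SD of the maximum-effect control, in both duplicate plates, meaning non-specific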
# HEK293 MPD ctr-1 = parental HEK293 nonspecific activity of TRPC6 inhibitors. shares compounds with TRPC6 inh. parental HEK293 membrane potential dye fluorescence. membrane potential signal change, % at 10 µM. 920 tested, 60% active. AID 2780;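 active means membrane potential signal shifting up or down by more than 3 SD of buffer-only wells, on both duplicate plates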
# HEK293 MPD ctr-2 = parental HEK293 nonspecific activity of TRPC6 modulators; shares compounds with TRPC6 inh; membrane potential dye fluorescence; membrane potential signal change, % at 10 µM; 2,400 tested, 51% active;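 active means membrane potential signal moves up or down beyond 5 SD from buffer-only wells, on both duplicate plates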
# HEK293 MPD ctr 2-2 = second check of TRPC6 modulator effects in parental HEK293 cells; 2,400 tested, 14% active; inhibition, % at 10 µM; membrane potential dye fluorescence; after compound, maximal acetylcholine stimulation; shares compounds with TRPC6 inh;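 active means membrane potential signal drops by more than 5 SD from the mean control signal, in both duplicate plates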
# TRPC4 ctr mod = selectivity of TRPC6 modulators against mouse TRPC4 | percent change from control (negative = decrease, positive = increase), % at 10 µM | shares compounds with TRPC6 inh | AID 488927 | 2,400 tested, 69% active | HEK293 TRPC4/mu-opioid, membrane potential fluorescence;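 active means membrane potential signal moved up or down beyond 5 SD of buffer control wells, in both duplicate plates, actives on both sides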
# TRPC4 ctr inh 2 = second selectivity test of TRPC6 modulators against mouse TRPC4; inhibition, % at 10 µM; AID 488928; shares compounds with TRPC6 inh; 2,400 tested, 55% active; HEK293 TRPC4/mu-opioid, membrane potential dye fluorescence; stimulated with maximal-effect DAMGO;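 active means drop in membrane potential signal beyond 5 SD of the control wells in both duplicate plates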;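 further: TRPC4 counter screen for TRPC6 hits run under conditions tuned for TRPC6 not TRPC4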
# TRPC6 inh conf = confirmation of mouse TRPC6 inhibitors; HEK293-TRPC6, membrane potential dye, ACh-evoked depolarization; AID 488960; 3,300 tested, 43% active; shares compounds with TRPC6 inh; inhibition, % at 10 µM;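 active means fluorescence ratio falls more than 5 SD below the full-stimulation control mean, in both duplicate runs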;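 further: integrated fluorescence ratio of peak minus minimum over baseline after agonist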
# TRPC6 act conf = mouse TRPC6 activator confirmation; 2,800 tested, 11% active; AID 488961; shares compounds with TRPC6 inh; HEK293-TRPC6 membrane potential dye fluorescence, FDSS; activation, % at 10 µM;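 active means ratio signal rise beyond 5 SD above unstimulated control wells' mean, seen in both duplicate runs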
# Hits are given with their value; i = inactive; nt = not tested or not shown.
SMILES,TRPC4 inh,TRPC6 inh,TRPC4 agonist,TRPC4 PAM,TRPC6 activator,HEK293 MPD ctr-2,HEK293 MPD ctr 2-2,TRPC4 ctr mod,TRPC4 ctr inh 2,TRPC6 inh conf,TRPC6 act conf,others
CC1CCN(CC(O)CN2c3ccccc3Sc3ccccc32)CC1 (stereo not given),i,-6.7,i,i,i,nt,nt,nt,nt,i,i,TRPC4 sel inh 2=66%;TRPC4 spec=1.4%;HEK293 MPD ctr 2-1=i;HEK293 MPD ctr-1=i
CCOC(=O)c1ccccc1NC(=O)COC(=O)C1CCCC1,i,-8.1,i,i,14.1,137.0%,i,32.5%,i,57.5%,118.0%,
COc1ccc(CCNCC(=O)Nc2ccc(C)c(S(=O)(=O)N(C)C)c2)cc1OC,i,i,i,i,i,nt,nt,nt,nt,nt,nt,
Cc1cccc2sc(NC(=O)c3ccc(NS(=O)(=O)c4cccs4)cc3)nc12,i,i,i,i,i,nt,nt,nt,nt,nt,nt,
CCN(CC)CCN(C(=O)c1ccc(C(=O)c2ccccc2)cc1)c1nc2c(OC)cccc2s1,i,i,i,i,i,nt,nt,nt,nt,nt,nt,
O=C(CNC(=O)c1ccc(Cl)cc1Cl)OCn1nnc2ccccc2c1=O,i,i,i,i,i,nt,nt,nt,nt,nt,nt,
S=C(Sc1ccc(Cl)cc1)Sc1ccc(Cl)cc1,i,i,i,i,i,nt,nt,nt,nt,nt,nt,
COC(=O)c1c(C)oc(C)c1S(=O)(=O)NCc1ccco1,i,i,i,i,i,nt,nt,nt,nt,nt,nt,
CCOc1ccc2[nH]c(=O)c(CN(Cc3cccs3)Cc3nnnn3C(C)(C)CC)cc2c1,i,i,i,i,i,nt,nt,nt,nt,nt,nt,
CC1(c2cc([N+](=O)[O-])cc([N+](=O)[O-])c2)CC(C)(C)N(C(=O)c2ccccc2)c2ccccc21 (stereo not given),i,i,i,i,i,nt,nt,nt,nt,nt,nt,
Cc1ccc(C(=O)NNC(=O)CSc2n[nH]c(-c3cccnc3)n2)cc1,i,i,i,i,i,nt,nt,nt,nt,nt,nt,
CN1CCS/C1=C/C=C1/SC(=S)N(Cc2ccccc2)C1=O,i,i,i,i,19,278%,i,49%,i,i,112%,
O=C(CSc1nnc(-c2ccco2)o1)c1ccc[nH]1,i,i,i,i,i,nt,nt,nt,nt,nt,nt,
Cn1c(-c2ccc(F)cc2)cnc1NCc1ccc(C#N)cc1,i,i,i,i,i,nt,nt,nt,nt,nt,nt,
COCCn1c(=O)[nH]c(=O)c2c1nc(-c1cc(Br)c3c(c1)OCO3)n2Cc1ccccc1,i,i,i,i,i,nt,nt,nt,nt,nt,nt,
COc1ccc2cc(/C=C/C(=O)N3CCN(CC(=O)N4CCCCCC4)CC3)ccc2c1,i,i,i,i,i,nt,nt,nt,nt,nt,nt,
COc1ccc(-n2cc(CNCCc3nc(C)cc(C)n3)c(-c3ccccc3Cl)n2)cc1,i,i,i,i,i,nt,nt,nt,nt,nt,nt,
COc1ccc(-n2nc(C(=O)c3cccs3)cc(-c3nc4ccccc4[nH]3)c2=N)cc1,i,-9.7,i,i,i,nt,nt,nt,nt,61%,i,TRPC4 sel inh 2=46%;TRPC4 spec=-22%;HEK293 MPD ctr 2-1=37%;HEK293 MPD ctr-1=-238%
O=C(COc1ccc2c3c(c(=O)oc2c1)CCC3)NCc1ccccn1,i,-6.1,i,i,i,i,i,i,i,i,i,
O=c1c(Cc2ccc(F)cc2)c(O)ccn1Cc1ccc(F)cc1,i,i,i,i,i,nt,nt,nt,nt,nt,nt,
COc1ccccc1NC(=O)CCC(=O)OCC(=O)c1ccc(C)c([N+](=O)[O-])c1,i,i,i,i,i,nt,nt,nt,nt,nt,nt,
CCOc1ccc(NC(=O)c2c(NC(=O)CN3CCN(C)CC3)sc3c2CCC3)cc1,i,-8.43,i,i,i,nt,nt,nt,nt,74.7%,i,TRPC4 sel inh 2=46.0%;TRPC4 spec=-25.8%;HEK293 MPD ctr 2-1=i;HEK293 MPD ctr-1=-409.0%
COc1ccc(C2=CSC3=NCCN23)cc1Br,i,-5.2,i,i,i,i,i,i,36%,i,i,
NCCc1ccc(O)c(O)c1,i,-5.26,i,i,i,i,i,i,i,i,i,
OC(C#CCCN1CCCCC1)(c1ccccc1)c1ccccc1,i,-8.8,i,i,i,nt,nt,nt,nt,72.2%,nt,TRPC4 sel inh 2=i;TRPC4 spec=6.0%;HEK293 MPD ctr 2-1=14.5%;HEK293 MPD ctr-1=6.0%
SMILES,TRPC4 inh,TRPC6 inh,TRPC4 agonist,TRPC4 PAM,TRPC6 activator,HEK293 MPD ctr-2,HEK293 MPD ctr 2-2,TRPC4 ctr mod,TRPC4 ctr inh 2,TRPC6 inh conf,TRPC6 act conf,others
Cc1ccc(NC(=O)[C@@H](CC(C)C)NC(=O)[C@@H]2Cc3ccccc3CN2)cc1,i,-5.1,i,i,i,i,i,i,46%,66%,i,
O=C(c1cccc(F)c1)N1CCN(S(=O)(=O)c2ccc(C(F)(F)F)cc2)CC1,nt,-11.8,i,i,14.5,i,i,i,i,61.5%,71.5%,
O=C(c1ccc([N+](=O)[O-])cc1)N(Cc1ccc(Br)cc1)N1C(=O)CCCC1=O,i,-9.8,45,i,16,458%,186%,38%,34%,68%,100%,
C/C=C(\C)CN1CCC(n2nccc2NC(=O)c2ccc3c(c2)OCO3)CC1,i,i,i,i,i,nt,nt,nt,nt,nt,nt,
Fc1ccc(CSc2nnc(-c3cccs3)o2)cc1,i,-7.43,i,i,i,nt,nt,nt,nt,i,i,TRPC4 sel inh 2=i;TRPC4 spec=i;HEK293 MPD ctr 2-1=i;HEK293 MPD ctr-1=i
CCCCSCCCNC(=O)c1ccc2c(c1)N(CC)C(=O)c1ccccc1S2=O (stereo not given),i,i,i,i,i,nt,nt,nt,nt,nt,nt,
O=C(Cn1c(-c2ccccc2)c[n+]2ccsc12)c1ccc(Br)cc1,i,-5.6,86,i,i,-122%,i,60%,97%,i,i,
O=[N+]([O-])c1cccc(/C=N/NC2=NCCCCC2)c1,i,-5.1,i,i,i,-80%,i,-15%,39%,i,i,

# Screening results from PubChem.
